The values below come from ChEMBL document CHEMBL1129934, “Synthesis, antimalarial activity, and molecular modeling of tebuquine analogues” (J Med Chem, 1997).

In test [1] the test system is Plasmodium falciparum. Briefly: In vitro inhibition of chloroquine-sensitive Plasmodium falciparum HB3. It is filed as functional, organism-based. The method, boiled down: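 HB3 parasites kept in human erythrocytes (2–5%) in RPMI 1640 with 25 mM HEPES, 32 mM NaHCO3, 10% human serum, gassed 3% O2/4% CO2/93% N2. 48 h assay: initial parasitemia 1%, 5% hematocrit, ethanol-dissolved drug (final <1% ethanol); [3H]-hypoxanthine (0.5 μCi) added at 24 h, counted after further 24 h. Triplicate; IC50 by probit interpolation of log dose–response.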

Test [2] can be described thus: Cellular accumulation ratio (CAR) for chloroquine sensitive HB3 strain of Plasmodium falciparum. The test is classed as functional. The method, boiled down: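 IC50 for HB3 measured at a range of inoculum sizes in the [3H]-hypoxanthine 48 h assay. It is extrapolated to zero inoculum to give the absolute IC50. CAR is calculated as (measured IC50 − absolute IC50)/(absolute IC50 × fractional volume of parasitized RBC).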

For test [3], the system named is Plasmodium falciparum. Briefly: In vitro inhibition of chloroquine-resistant Plasmodium falciparum K1. The test is classed as functional, organism-based. The method, boiled down:
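P. falciparum K1 (uncloned, Thailand) kept in human erythrocytes in RPMI 1640 with 25 mM HEPES, 32 mM NaHCO3, 10% human serum, under 3% O2/4% CO2/93% N2. Stocks in ethanol, final <1% ethanol. 48 h test at 1% initial parasitemia, 5% hematocrit, 37 °C; [3H]-hypoxanthine added at 24 h, incorporation counted at 48 h. IC50 by probit interpolation of log dose–response; triplicate.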

With `CCNCCCC(C)Nc1ccnc2cc(Cl)ccc12` (configuration not stated) [DESETHYLCHLOROQUINE], the IC50 – broadly, the concentration that inhibits the measured activity by half – in the test with Plasmodium falciparum [1] amounted to 17 nM. The CAR in test [2] was determined as 682.
On to `CCN(CC)CCCC(C)Nc1ccnc2cc(Cl)ccc12` (configuration not stated), for which, in test [2], the CAR was 1860.
On to `CC(C)(C)NCc1cc(Nc2ccnc3cc(Cl)ccc23)ccc1O` [N-TERT-BUTYL-AMODIAQUINE], for which, in the test on Plasmodium falciparum [1], the IC50 was found to be 3.7 nM. The CAR in test [2] was found to be 21100.
Taken in the same sequence, the figures for `CCN(CC)Cc1c(O)cc(F)c(Nc2ccnc3cc(Cl)ccc23)c1F` were 47.3 nM and 922.
On to `CCN(CC)Cc1cc(Nc2ccnc3cc(Cl)ccc23)ccc1O`, for which the IC50 in the test on Plasmodium falciparum [1] was 3.7 nM; in the test with Plasmodium falciparum [3] (Plasmodium falciparum), 27.2 nM. Also, the CAR in test [2] stood at 12600.
For `CCN(CC)Cc1cc(Nc2ccnc3cc(Cl)ccc23)cc(-c2ccc(Cl)cc2)c1F`, the IC50 came to 104 nM in the test with Plasmodium falciparum [1] and 101 nM with Plasmodium falciparum [3] (Plasmodium falciparum).
Turning to `CC(C)(C)NCc1cc(Nc2ccnc3cc(Cl)ccc23)cc(-c2ccc(Cl)cc2)c1F` [FLOUROTEBUQUINE], half-maximal inhibition in the test on Plasmodium falciparum [1] (IC50) was put at 61.6 nM. Besides, the CAR in test [2] stood at 1080.
For `CC(C)(C)NCc1cc(Nc2ccnc3cc(Cl)ccc23)cc(-c2ccc(Cl)cc2)c1`, the half-inhibitory concentration (IC50) in the test with Plasmodium falciparum [1] is 56.6 nM; with Plasmodium falciparum [3] (Plasmodium falciparum), 74.2 nM. Moreover, in test [2], the CAR worked out at 1200.
In the case of `CCN(CC)Cc1cccc(Nc2ccnc3cc(Cl)ccc23)c1`, the IC50 in the test with Plasmodium falciparum [1] came to 16.2 nM. Moreover, in test [2], the CAR was determined as 3090.
Taken in the same sequence, the figures for `CCN(CC)Cc1cc(Nc2ccnc3cc(Cl)ccc23)cc(F)c1O` were 55.2 nM and 1510.
In the test on Plasmodium falciparum [1], `CCNCc1cc(Nc2ccnc3cc(Cl)ccc23)ccc1O` [DESETHYL AMODIAQUINE] showed an IC50 of 4.5 nM. For the same compound, the CAR in test [2] was 6410.
Taken in the same sequence, the figures for `CCN(CC)Cc1cc(Nc2ccnc3cc(Cl)ccc23)ccc1F` were 31.9 nM and 1710.
In the case of `CC(C)(C)NCc1cc(Nc2ccnc3cc(Cl)ccc23)cc(-c2ccc(Cl)cc2)c1O` [TEBUQUINE], the CAR in test [2] is 70200. The IC50 in the test with Plasmodium falciparum [3] amounted to 42.1 nM.
